The target of test [1] is T1, 6,7-dimethyl-8-ribityllumazine synthase (Mycobacterium tuberculosis, UniProt P9WHE9). Briefly: Inhibition of Mycobacterium tuberculosis recombinant lumazine synthase at enzyme-inhibitor complex state after 30 mins by fluorescence assay. The procedure, abridged: (§1)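 Recombinant M. tuberculosis lumazine synthase (2 μM) in 100 mM Tris-HCl pH 7.0, 100 mM NaCl, 5 mM DTT, 2% DMSO. Dihydroxybutanone phosphate was fixed at 100 μM, pyrimidinedione substrate varied 3–100 μM, and inhibitor 0–200 μM. Reactions were started with the pyrimidinedione substrate. Lumazine formation was read at 408 nm for 30 min at 27 °C. Velocity–substrate data were fitted by nonlinear regression to alternative inhibition models.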

Test [2] is described as follows: Inhibition of Mycobacterium tuberculosis recombinant riboflavin synthase at […] state after 30 mins by fluorescence assay. The gist of the method: (§2)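 Recombinant M. tuberculosis riboflavin synthase (1 μM) in 100 mM Tris-HCl pH 7.0, 100 mM NaCl, 5 mM DTT, 2% DMSO. 6,7-Dimethyl-8-ribityllumazine substrate was varied 3–60 μM and inhibitor 0–200 μM. Reactions were started with substrate. Riboflavin formation was monitored at 470 nm for 30 min at 27 °C. Velocity–substrate data for all inhibitor levels were fitted by nonlinear regression to alternative inhibition models.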

Test [3] concerns the target T1, 6,7-dimethyl-8-ribityllumazine synthase. Briefly: Inhibition of Mycobacterium tuberculosis recombinant lumazine synthase at enzyme-substrate-inhibitor complex state after 30 mins by fluorescence assay. The procedure, abridged:
as §1

Test [4] in a line: Inhibition of Mycobacterium tuberculosis recombinant riboflavin synthase at enzyme-substrate-inhibitor complex state after 30 mins by fluorescence assay. The procedure, abridged:
as §2

Bounds are passed on as bounds.

Data on seven compounds can be found in ChEMBL document CHEMBL1157805, “Virtual screening, selection and development of a benzindolone structural scaffold for inhibition of lumazine synthase” (Bioorg Med Chem, 2010).

T1 sequence (P9WHE9 whole entry): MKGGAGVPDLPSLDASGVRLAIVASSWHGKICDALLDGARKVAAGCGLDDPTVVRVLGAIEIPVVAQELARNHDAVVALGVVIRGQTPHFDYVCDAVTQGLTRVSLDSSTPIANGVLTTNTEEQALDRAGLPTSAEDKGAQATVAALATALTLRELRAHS

As to `O=C1Nc2ccc(S(=O)(=O)NCCCOP(=O)(O)O)c3cccc1c23`, the Ki in test [1] came to 99 µM.

On to `O=C1Nc2ccc(S(=O)(=O)NCCCCC(F)(F)P(=O)(O)O)c3cccc1c23`, for which the Ki is 4.1 µM in test [2], 832 µM in test [1], 518 µM in test [3] and more than 1000 µM in test [4].

In the case of `O=C1Nc2ccc(S(=O)(=O)NCCCCOP(=O)(O)O)c3cccc1c23`, the Ki in test [1] was found to be 38 µM.

As to `O=C(O)CNS(=O)(=O)c1ccc2c3c(cccc13)C(=O)N2`, the Ki in test [1] is 70 µM.

Regarding `O=C1Nc2ccc(S(=O)(=O)NCCOP(=O)(O)O)c3cccc1c23`, in test [1], the Ki was found to be 260 µM.

With `O=C1Nc2ccc(S(=O)(=O)NCCCCCCOP(=O)(O)O)c3cccc1c23`, the Ki in test [2] stood at 9.8 µM; in test [3], 723 µM; in test [4], 898 µM.

In the case of `CCOC(=O)C(=O)Nc1c(Cl)[nH]c(=O)[nH]c1=O`, the Ki in test [1] is 832 µM.

By Ki is commonly meant the dissociation constant of the complex between target and ligand, obtained from inhibition or displacement.
